The target of data set [1] is T1, Aromatase (Homo sapiens, UniProt P11511).
T1 sequence (P11511 whole entry): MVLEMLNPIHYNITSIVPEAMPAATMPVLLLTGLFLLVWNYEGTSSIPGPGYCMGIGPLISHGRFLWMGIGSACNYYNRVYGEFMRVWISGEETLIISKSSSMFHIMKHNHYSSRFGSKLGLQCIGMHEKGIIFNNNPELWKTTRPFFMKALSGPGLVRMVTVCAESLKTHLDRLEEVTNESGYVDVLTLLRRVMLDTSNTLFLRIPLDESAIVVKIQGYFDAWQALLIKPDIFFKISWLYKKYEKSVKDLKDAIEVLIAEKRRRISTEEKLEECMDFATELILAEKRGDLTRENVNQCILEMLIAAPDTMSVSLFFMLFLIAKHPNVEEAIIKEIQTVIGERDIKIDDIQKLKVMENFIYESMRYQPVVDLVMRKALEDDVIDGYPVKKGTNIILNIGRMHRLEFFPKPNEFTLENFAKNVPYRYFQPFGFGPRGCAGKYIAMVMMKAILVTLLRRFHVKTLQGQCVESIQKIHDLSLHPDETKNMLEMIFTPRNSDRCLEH
Description: Ratio of Ki to Km for human placental cytochrome P450 19A1. The gist of the method: (§1)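 Human placental microsomes (stored at -70 °C) in incubation buffer containing 4% by weight propylene glycol. Aromatase assays ran 1–5 min with five androstenedione concentrations (0.05–1.0 μM) and varied inhibitor concentrations. Ki is the average of two determinations at each of two inhibitor concentrations, with average deviation. Androstenedione Km was determined in each experiment, and the Ki/Km ratio was calculated.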

For data set [2], the target named is T1, Aromatase. Description: Competitive inhibition of binding to human placental aromatase Cytochrome P450 19A1.
Data set [3] deals with T1, Aromatase. Briefly: Inactivation rate (Ki) of human placental Cytochrome P450 19A1. The gist of the method:
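Inhibitor at four concentrations, in duplicate, was preincubated for various times with human placental microsomes and NADPH in buffer with 4% propylene glycol. Tritiated androstenedione was then added and residual aromatase activity assayed over 5 min. Loss was corrected against inhibitor-free controls, and first-order slopes gave k_app. Apparent Ki and k_inact came from a reciprocal k_app vs reciprocal concentration plot, with limiting t1/2 = ln2/k_inact.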

Data set [4] deals with T1, Aromatase. Briefly: Competitive inhibition of binding to human placental Cytochrome P450 19A1. The gist of the method:
as §1

The nature of data set [5]: Limiting t1/2 is the half life of aromatase inactivation in the presence of saturating concentrations of inhibitor. Summed up:
(§2)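 Human placental microsomes (stored -70 °C; protein 8.9–16.4 mg/mL, specific activity 34–101 pmol min⁻¹ (mg protein)⁻¹) preincubated with NADPH and four inhibitor concentrations for various times, in buffer with 4% propylene glycol. Tritiated androstenedione then added and remaining aromatase activity assayed 5 min. Duplicates averaged. Activity corrected against inhibitor-free controls. Apparent Ki and kinact from double-reciprocal plot of kapp vs inhibitor concentration. Limiting t1/2 = ln2/kinact.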

Data set [6] concerns the target T1, Aromatase. Briefly: Inactivation rate (Ki) for human placental aromatase Cytochrome P450 19A1.
Data set [7] concerns the target T1, Aromatase. Briefly: Inactivation rate (Ki) for human placental Cytochrome P450 19A1. Summed up:
as §2

In the case of `CCC(=O)C1(C)CCC2C(CCC3=CC(=O)C=CC32C)C1` (stereo not drawn), the Ratio on Aromatase [1] is 1833. For the same molecule, the Ki on Aromatase [2] is 97 µM.
Regarding `CC(=O)C1(C)CCC2C(CCC3=CC(=O)C=CC32C)C1` (stereo not drawn), the Ratio on Aromatase [1] is 670. In addition, the Ki at Aromatase [2] is 45 µM.
Taken in the same sequence, the figures for `CC(=O)OCC1(C)CCC2C(CCC3=CC(=O)C=CC32C)C1` (stereo not drawn) were 273 and 13 µM.
In the case of `CC1(C=O)CCC2C(CCC3=CC(=O)C=CC32C)C1` (stereo not drawn), the Ki on Aromatase [3] amounted to 3.98 µM.
Consider `CC1(C(=O)O)CCC2C(CCC3=CC(=O)C=CC32C)C1` (stereo not drawn), for which the Ratio at Aromatase [1] worked out at 18651. This molecule returned a Ki at Aromatase [2] of 893 µM.
In turn, `CC1C2CCC3=CC(=O)C=CC3(C)C2CCC1(C)C(=O)O` (stereo not drawn) returned a Ki at Aromatase [4] of 1200 µM. For the same molecule, the Ratio at Aromatase [1] is reported as 23234.
For the molecule `C[C@]12C=CC(=O)C=C1CC[C@@H]1[C@@H]2CC[C@]2(C)C(=O)OC[C@@H]12`, the “Limiting t1/2” value in data set [5] is on record as 6.2 min. For the same molecule, the Ki on Aromatase [2] worked out at 0.41 µM; at Aromatase [6], 390 nM.
Regarding `COC(=O)C1(C)CCC2C(CCC3=CC(=O)C=CC32C)C1` (stereo not drawn), the Ki at Aromatase [4] turned out to be 130 µM. Further, the Ratio at Aromatase [1] was 1898.
`CC1(CO)CCC2C(CCC3=CC(=O)C=CC32C)C1` (stereo not drawn): the Ki on Aromatase [3] is 8.56 µM.
Turning to `CC12CCCC1C1CCC3=CC(=O)C=CC3(C)C1CC2` (stereo not drawn), at Aromatase [1], the Ratio was 8.8. In addition, the “Limiting t1/2” value in data set [5] turned out to be 15.2 min. For the same molecule, the Ki on Aromatase [2] came out at 0.69 µM; at Aromatase [7], 1100 nM.
Consider `COC(=O)C1(C)CCC2C(CCC3=CC(=O)C=CC32C)C1C` (stereo not drawn), for which the Ratio on Aromatase [1] was 2600. The Ki on Aromatase [2] was 103 µM.
Regarding `C[C@]12C=CC(=O)C=C1CC[C@@H]1[C@@H]2CC[C@]2(C)C(=O)CC[C@@H]12` [ANDROSTENEDONE], the “Limiting t1/2” value in data set [5] is recorded as 12.6 min.
`C[C@]12CCC(=O)C[C@@H]1CC[C@@H]1[C@@H]2CC[C@]2(C)[C@@H](O)CC[C@@H]12` [STANOLONE]: the Ki came out at 0.22 µM on Aromatase [4] and 1550 nM at Aromatase [7]. Also, the Ratio on Aromatase [1] is given as 10.6. Further, the “Limiting t1/2” value in data set [5] is given as 12.9 min.

(Values after ChEMBL document CHEMBL1124424, “Effects of steroid D-ring modification on suicide inactivation and competitive inhibition of aromatase by analogues of androsta-1,4-diene-3,17-dione” (J Med Chem, 1989).)
